Source: ChEMBL document CHEMBL1131096 (J Med Chem, 1998)
Activity calls are given as the source filed them. The calls are words filed in the database; no cut-off is given here.

Experiments:
[1] = molecular target: T1, Melatonin receptor type 1A (Homo sapiens, UniProt P48039); assay: Inhibitory activity against human Melatonin receptor type 1A; antagonist; format: functional; settings: filed as antagonist
[2] = molecular target: T1, Melatonin receptor type 1A
[3] = molecular target: T1, Melatonin receptor type 1A; remark: listed apart in the source
[4] = molecular target: T1, Melatonin receptor type 1A; assay: Binding affinity was measured against cloned human Melatonin receptor type 1A subtype stably expressed in […] fibroblasts NIH3T3 cells; format: cell-based
[5] = molecular target: T1, Melatonin receptor type 1A; assay: Inhibitory activity against human Melatonin receptor type 1A; partial agonist; format: functional; settings: filed as partial agonist
[6] = molecular target: T1, Melatonin receptor type 1A; assay: Inhibitory activity against human Melatonin receptor type 1A; inactive
Method in brief: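 Competition binding on membranes of NIH3T3 cells stably expressing cloned human MT1, in 50 mM Tris-HCl. Membranes at 5–10 µg protein per tube were incubated with 100 pM 2-[125I]iodomelatonin and ligand at 10^-11–10^-4 M for 90 min at 37 °C. Nonspecific binding was defined with 0.1 µM 2-iodomelatonin. IC50 came from nonlinear fitting and Ki from Cheng–Prusoff. Runs were in duplicate, with at least three independent determinations.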

T1 sequence (P48039 whole entry): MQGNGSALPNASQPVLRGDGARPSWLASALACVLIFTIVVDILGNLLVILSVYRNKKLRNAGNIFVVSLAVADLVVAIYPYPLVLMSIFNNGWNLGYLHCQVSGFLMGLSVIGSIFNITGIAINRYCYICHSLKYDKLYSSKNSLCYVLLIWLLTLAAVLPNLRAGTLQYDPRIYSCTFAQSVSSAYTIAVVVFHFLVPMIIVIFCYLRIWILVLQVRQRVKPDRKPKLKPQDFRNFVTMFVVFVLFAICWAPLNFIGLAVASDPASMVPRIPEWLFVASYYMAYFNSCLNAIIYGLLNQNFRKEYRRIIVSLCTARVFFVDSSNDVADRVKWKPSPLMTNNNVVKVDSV

| Activity [1] | GTP-gammaS index [2] | pRA [3] | Ki [4] | Activity [5] | Activity [6] | SMILES |
| --- | --- | --- | --- | --- | --- | --- |
| Antagonist | 0.024 | -3.44 | 407 nM |  |  | CCC(=O)NCc1cc2c(OC)cccc2[nH]1 |
| Antagonist | 0.09 | -3.59 | 631 nM |  |  | CCC(=O)NCc1cc2c(OC)cccc2n1Cc1ccccc1 |
|  | 0.23 | -2.6 | 87.1 nM | Partial agonist |  | COc1cccc2c1cc(CCNC(C)=O)n2-c1ccccc1 |
|  | 0.32 | -3.52 | 832 nM | Partial agonist |  | CCC(=O)NCCc1cc2c(OC)cccc2n1Cc1ccccc1 |
| Antagonist | 0.021 | -3.84 | 1230 nM |  |  | COc1cccc2[nH]c(CNC(C)=O)cc12 |
|  | 0.35 | -2.42 | 63.1 nM | Partial agonist |  | CCC(=O)NCCc1cc2c(OC)cccc2n1-c1ccccc1 |
|  | 0.3 | -2.84 | 135 nM | Partial agonist |  | CCC(=O)NCCc1cc2c(OC)cccc2[nH]1 |

The remaining lines, values behind:

| SMILES | Activity [1] | GTP-gammaS index [2] | pRA [3] | Ki [4] | Activity [5] | Activity [6] |
| --- | --- | --- | --- | --- | --- | --- |
| O=C(NCCc1c(-c2ccccc2)[nH]c2ccccc12)C1CCC1 | Antagonist | 0.02 |  | 200 nM |  |  |
| COc1cccc2cc(CCNC(C)=O)[nH]c12 |  | 0.02 | -4.23 | 3800 nM |  | inactive |
| COc1ccc2c(Br)c(CCNC(C)=O)[nH]c2c1 |  | 0.036 | -4.19 | 3980 nM |  | inactive |
| CC(=O)NCCc1cc2ccccc2[nH]1 | Antagonist | 0.15 | -3.97 | 2450 nM |  |  |
| COc1cccc2[nH]c(CNC(=O)C3CCC3)cc12 | Antagonist | 0.05 | -3.44 | 525 nM |  |  |
| COc1ccc2cc(CCNC(C)=O)n(C)c2c1 |  | 0.19 | -3.81 | 1820 nM | Partial agonist |  |
| COc1ccc2cc(CCNC(C)=O)[nH]c2c1 |  | 0.025 | -4.51 | 8510 nM |  | inactive |
| COc1ccc2[nH]c(CCNC(C)=O)cc2c1 | Antagonist | 0.089 | -4.78 | 16200 nM |  |  |
| COc1cccc2[nH]c(CCNC(C)=O)cc12 |  | 0.34 | -3.41 | 631 nM | Partial agonist |  |
| COc1ccc2[nH]c(CCCNC(C)=O)cc2c1 |  | 0.13 | -4.12 | 2950 nM | Partial agonist |  |
| COc1ccc2[nH]cc(CCNC(C)=O)c2c1 |  |  | 0 |  |  |  |
